One experiment relates to Streptococcus sanguinis. Briefly: Antimicrobial activity against Streptococcus sanguinis NY101 after 16 to 20 hrs by broth microdilution assay. In kind it is functional. In short, it runs like this: (§1)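 Broth microdilution. Twofold peptide dilutions were made in 50% BHI–50% sterile water for oral streptococci and in 1× Mueller-Hinton broth for the other bacteria. First round 500 to 0.97 µg/ml; a second round of 64 to 0.5 µg/ml was run in some cases, reporting its mode. Inoculum ~1 × 10^5 CFU/ml, 37°C for 16–20 h. Read A600; MIC taken as complete inhibition or ≥90% turbidity reduction versus peptide-free control.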
A general note: In broth dilution the organism is exposed to a series of concentrations in liquid medium.

Experiment [1] is described as follows: Antimicrobial activity against Streptococcus gordonii Challis DL1 after 16 to 20 hrs by broth microdilution assay. It is filed as functional, Streptococcus gordonii str. Challis. In short, it runs like this:
as §1

The test system of a further experiment is Streptococcus mutans. Briefly: Antimicrobial activity against Streptococcus mutans UA159 after 16 to 20 hrs by broth microdilution assay. In kind it is functional. In short, it runs like this:
as §1

The next experiment has as its system Staphylococcus aureus. Briefly: Antimicrobial activity against methicillin-resistant Staphylococcus aureus after 16 to 20 hrs by broth microdilution assay. In kind it is functional. A digest of the protocol: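 MRSA grown aerobically in BHI at 37°C. Broth microdilution: 2-fold peptide dilutions in 1× Mueller-Hinton broth, first round 500 to 0.97 µg/ml; if activity below 62.5 µg/ml, sometimes a second round at 64 to 0.5 µg/ml, reporting the mode. Inoculum ~1 × 10^5 CFU/ml, 37°C for 16-20 h. A600 read. MIC = lowest concentration giving complete inhibition or ≥90% turbidity reduction versus peptide-free control.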

Another experiment concerns Streptococcus mitis. The experiment can be described thus: Antimicrobial activity against Streptococcus mitis ATCC 903 after 16 to 20 hrs by broth microdilution assay. It is filed as functional. In short, it runs like this: as §1
The subject of the next experiment is Pseudomonas aeruginosa. The experiment can be described thus: Antimicrobial activity against Pseudomonas aeruginosa PAK after 16 to 20 hrs by broth microdilution assay. It is filed as functional. In short, it runs like this:
as §1

What is called MIC is the lowest concentration that inhibits growth of the organism. Lower therefore signals greater potency.

Values after ≈ are worked out from the molar mass of the structure shown. Square brackets hold non-standard residues; d marks the D form. Peptide text beside a SMILES is read from it. Aoc = NCCCCCCCC(=O)O

Regarding `CC[C@H](C)[C@H](NC(=O)[C@H](Cc1ccccc1)NC(=O)[C@H](Cc1cnc[nH]1)NC(=O)[C@H](CCCCN)NC(=O)[C@@H](NC(=O)[C@@H](N)Cc1ccccc1)[C@@H](C)CC)C(=O)N[C@@H](Cc1cnc[nH]1)C(=O)N[C@@H](CCCNC(=N)N)C(=O)N[C@@H](Cc1ccccc1)C(=O)NCCCCCCCC(=O)N[C@@H](CC(C)C)C(=O)N[C@@H](CCC(N)=O)C(=O)N[C@@H](CC(C)C)C(=O)N[C@@H](CC(C)C)C(=O)N[C@@H](CCCCN)C(=O)N[C@@H](CCC(N)=O)C(=O)N[C@@H](CC(C)C)C(=O)N[C@@H](CC(C)C)C(=O)N[C@@H](CCCCN)C(=O)N[C@@H](CC(C)C)C(=O)N[C@@H](CC(C)C)C(=O)N[C@@H](CCCCN)C(=O)N[C@@H](CCC(N)=O)C(=O)N[C@@H](Cc1ccccc1)C(N)=O` (H-FIKHFIHRF[Aoc]LQLLKQLLKLLKQF-NH2), the minimal inhibitory concentration (MIC) in the experiment with Streptococcus sanguinis came out at 32 µg/mL (≈ 10.3 µM); in experiment [1], 32 µg/mL (≈ 10.3 µM); in the experiment on Streptococcus mutans it was 16 µg/mL (≈ 5.17 µM); with Staphylococcus aureus, 62.5 µg/mL (≈ 20.2 µM); against Streptococcus mitis, 62.5 µg/mL (≈ 20.2 µM); against Pseudomonas aeruginosa, 62.5 µg/mL (≈ 20.2 µM).

Take `CC[C@H](C)[C@H](NC(=O)[C@H](Cc1ccccc1)NC(=O)CCCCCCCNC(=O)[C@H](Cc1ccccc1)NC(=O)[C@H](CCC(N)=O)NC(=O)[C@H](CCCCN)NC(=O)[C@H](CC(C)C)NC(=O)[C@H](CC(C)C)NC(=O)[C@H](CCCCN)NC(=O)[C@H](CC(C)C)NC(=O)[C@H](CC(C)C)NC(=O)[C@H](CCC(N)=O)NC(=O)[C@H](CCCCN)NC(=O)[C@H](CC(C)C)NC(=O)[C@H](CC(C)C)NC(=O)[C@H](CCC(N)=O)NC(=O)[C@@H](N)CC(C)C)C(=O)N[C@@H](CCCCN)C(=O)N[C@@H](Cc1cnc[nH]1)C(=O)N[C@@H](Cc1ccccc1)C(=O)N[C@H](C(=O)N[C@@H](Cc1cnc[nH]1)C(=O)N[C@@H](CCCNC(=N)N)C(=O)N[C@@H](Cc1ccccc1)C(N)=O)[C@@H](C)CC` (H-LQLLKQLLKLLKQF[Aoc]FIKHFIHRF-NH2): the MIC worked out at 32 µg/mL (≈ 10.3 µM) in the experiment with Streptococcus sanguinis; 16 µg/mL (≈ 5.17 µM) in experiment [1]; 8 µg/mL (≈ 2.59 µM) against Streptococcus mutans; 62.5 µg/mL (≈ 20.2 µM) in the experiment with Staphylococcus aureus; 32 µg/mL (≈ 10.3 µM) in the experiment with Streptococcus mitis; 32 µg/mL (≈ 10.3 µM) against Pseudomonas aeruginosa.

`CC[C@H](C)[C@H](NC(=O)[C@H](Cc1ccccc1)NC(=O)CCCCCCCNC(=O)[C@H](Cc1cnc[nH]1)NC(=O)[C@H](CC(C)C)NC(=O)[C@H](CC(C)C)NC(=O)[C@H](Cc1cnc[nH]1)NC(=O)[C@H](Cc1cnc[nH]1)NC(=O)[C@H](CC(C)C)NC(=O)[C@H](CCCCN)NC(=O)[C@H](CCCCN)NC(=O)[C@H](CC(C)C)NC(=O)[C@H](CC(C)C)NC(=O)[C@H](CCCNC(=N)N)NC(=O)[C@H](CCCNC(=N)N)NC(=O)[C@H](Cc1c[nH]c2ccccc12)NC(=O)[C@@H](N)CCCNC(=N)N)C(=O)N[C@@H](CCCCN)C(=O)N[C@@H](Cc1cnc[nH]1)C(=O)N[C@@H](Cc1ccccc1)C(=O)N[C@H](C(=O)N[C@@H](Cc1cnc[nH]1)C(=O)N[C@@H](CCCNC(=N)N)C(=O)N[C@@H](Cc1ccccc1)C(N)=O)[C@@H](C)CC` (H-RWRRLLKKLHHLLH[Aoc]FIKHFIHRF-NH2): the MIC was found to be 16 µg/mL (≈ 4.89 µM) against Streptococcus sanguinis; 16 µg/mL (≈ 4.89 µM) in experiment [1]; 8 µg/mL (≈ 2.44 µM) in the experiment with Streptococcus mutans; 62.5 µg/mL (≈ 19.1 µM) against Staphylococcus aureus; 32 µg/mL (≈ 9.78 µM) in the experiment on Streptococcus mitis; 32 µg/mL (≈ 9.78 µM) in the experiment with Pseudomonas aeruginosa.

On to `CC[C@H](C)[C@H](NC(=O)[C@H](Cc1ccccc1)NC(=O)CCCCCCCNC(=O)[C@H](Cc1ccccc1)NC(=O)[C@H](Cc1c[nH]c2ccccc12)NC(=O)[C@H](CCCNC(=N)N)NC(=O)[C@H](Cc1c[nH]c2ccccc12)NC(=O)[C@H](CCCNC(=N)N)NC(=O)[C@H](Cc1c[nH]c2ccccc12)NC(=O)[C@@H](N)CCCNC(=N)N)C(=O)N[C@@H](CCCCN)C(=O)N[C@@H](Cc1cnc[nH]1)C(=O)N[C@@H](Cc1ccccc1)C(=O)N[C@H](C(=O)N[C@@H](Cc1cnc[nH]1)C(=O)N[C@@H](CCCNC(=N)N)C(=O)N[C@@H](Cc1ccccc1)C(N)=O)[C@@H](C)CC` (H-RWRWRWF[Aoc]FIKHFIHRF-NH2), for which the MIC was determined as 32 µg/mL (≈ 12.5 µM) against Streptococcus sanguinis; 62.5 µg/mL (≈ 24.4 µM) in experiment [1]; 32 µg/mL (≈ 12.5 µM) in the experiment with Streptococcus mutans; 62.5 µg/mL (≈ 24.4 µM) against Staphylococcus aureus; 32 µg/mL (≈ 12.5 µM) in the experiment with Streptococcus mitis; 125 µg/mL (≈ 48.8 µM) against Pseudomonas aeruginosa.

On to H-FIKHFIHRFGGGIKQLLHFFQRF-NH2, for which the MIC worked out at 32 µg/mL with Streptococcus sanguinis; 32 µg/mL in experiment [1]; 8 µg/mL with Streptococcus mutans; 62.5 µg/mL with Staphylococcus aureus; 16 µg/mL with Streptococcus mitis; 125 µg/mL against Pseudomonas aeruginosa.

Take H-FIKHFIHRFSATLQLLKQLLKLLKQF-NH2: the MIC with Streptococcus sanguinis was found to be 16 µg/mL; in experiment [1], 8 µg/mL; against Streptococcus mutans it was 16 µg/mL; in the experiment on Staphylococcus aureus, 62.5 µg/mL; in the experiment with Streptococcus mitis, 32 µg/mL; against Pseudomonas aeruginosa, 32 µg/mL.

As for H-FIKHFIHRFSGGLQLLKQLLKLLKQF-NH2, the MIC is 32 µg/mL in the experiment with Streptococcus sanguinis; 8 µg/mL in experiment [1]; 16 µg/mL against Streptococcus mutans; 32 µg/mL with Staphylococcus aureus; 62.5 µg/mL in the experiment with Streptococcus mitis; 32 µg/mL in the experiment on Pseudomonas aeruginosa.

As to H-FIKHFIHRFSGGRWRRLLKKLHHLLH-NH2, the MIC with Streptococcus sanguinis was 16 µg/mL; in experiment [1], 32 µg/mL; in the experiment on Streptococcus mutans it was 16 µg/mL; against Staphylococcus aureus, 32 µg/mL; with Streptococcus mitis, 62.5 µg/mL; in the experiment on Pseudomonas aeruginosa it was 32 µg/mL.

As to H-FIKHFIHRFSGGRWRWRWF-NH2, the MIC in the experiment on Streptococcus sanguinis stood at 32 µg/mL; in experiment [1] it was 32 µg/mL; in the experiment on Streptococcus mutans it was 8 µg/mL; against Staphylococcus aureus, 32 µg/mL; against Streptococcus mitis, 32 µg/mL; against Pseudomonas aeruginosa, 62.5 µg/mL.

Turning to H-FKKFWKWFRRFGGGFIKHFIHRF-NH2, the MIC was found to be 32 µg/mL with Streptococcus sanguinis; 125 µg/mL in experiment [1]; 8 µg/mL against Streptococcus mutans; 32 µg/mL against Staphylococcus aureus; 62.5 µg/mL against Streptococcus mitis; 125 µg/mL against Pseudomonas aeruginosa.

For the molecule H-IKQLLHFFQRF-NH2, the MIC in the experiment on Streptococcus sanguinis was determined as 62.5 µg/mL; in experiment [1], 32 µg/mL; in the experiment on Streptococcus mutans, 24 µg/mL; against Staphylococcus aureus it was 62.5 µg/mL; against Streptococcus mitis, 62.5 µg/mL; against Pseudomonas aeruginosa, 62.5 µg/mL.

H-IKQLLHFFQRFGGGFIKHFIHRF-NH2: the MIC against Streptococcus sanguinis was found to be 32 µg/mL; in experiment [1] it was 32 µg/mL; in the experiment on Streptococcus mutans, 8 µg/mL; in the experiment with Staphylococcus aureus it was 62.5 µg/mL; against Streptococcus mitis it was 16 µg/mL; in the experiment on Pseudomonas aeruginosa it was 125 µg/mL.

Regarding H-LQLLKQLLKLLKQF-NH2, the MIC in the experiment on Streptococcus sanguinis was determined as 8 µg/mL; in experiment [1] it was 8 µg/mL; in the experiment on Streptococcus mutans, 8 µg/mL; against Staphylococcus aureus, 16 µg/mL; against Streptococcus mitis it was 16 µg/mL; against Pseudomonas aeruginosa it was 8 µg/mL.

In the case of H-LQLLKQLLKLLKQFSATFIKHFIHRF-NH2, the MIC was 16 µg/mL against Streptococcus sanguinis; 16 µg/mL in experiment [1]; 8 µg/mL with Streptococcus mutans; 32 µg/mL against Staphylococcus aureus; 32 µg/mL against Streptococcus mitis; 32 µg/mL against Pseudomonas aeruginosa.

In the case of H-LQLLKQLLKLLKQFSGGFIKHFIHRF-NH2, the MIC against Streptococcus sanguinis came to 16 µg/mL; in experiment [1] it was 16 µg/mL; in the experiment with Streptococcus mutans, 8 µg/mL; in the experiment with Staphylococcus aureus, 32 µg/mL; against Streptococcus mitis, 32 µg/mL; against Pseudomonas aeruginosa, 32 µg/mL.

As for H-RWRRLLKKLHHLLH-NH2, the MIC with Streptococcus sanguinis worked out at 16 µg/mL; in experiment [1] it was 16 µg/mL; in the experiment on Streptococcus mutans, 8 µg/mL; in the experiment on Staphylococcus aureus, 16 µg/mL; with Streptococcus mitis it was 32 µg/mL; against Pseudomonas aeruginosa it was 8 µg/mL.

Source of the values: ChEMBL document CHEMBL1255454, “Systematic approach to optimizing specifically targeted antimicrobial peptides against Streptococcus mutans” (2010).
